In paper PMC10184136 (RSC Advances, 2023):
Entries after “also recorded” stand apart in the source; their conditions may differ.

Tests used:
[1] = system: red blood cell membrane (bovine erythrocytes); experiment: Hemolytic activity; format: cell-based; conditions: bovine erythrocyte (RBC) suspension, pH 7.4
In short: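 Bovine blood was collected in EDTA, diluted with 0.9% NaCl and centrifuged at 1000×g for 10 min. Erythrocytes were suspended in phosphate saline buffer, pH 7.4. 20 μl of a 10 mg ml−1 compound solution was added to 180 μl RBC suspension and incubated 30 min at room temperature. PBS was the negative control and Triton X-100 the positive control. % hemolysis was calculated by formula; mean ± SEM.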

[2] = molecular target: calf intestinal alkaline phosphatase (CIALP) (Bos taurus, UniProt P19111); experiment: Alkaline phosphatase inhibition assay; format: biochemical
calf intestinal alkaline phosphatase (CIALP), sequence (P19111 20-506 limits assumed): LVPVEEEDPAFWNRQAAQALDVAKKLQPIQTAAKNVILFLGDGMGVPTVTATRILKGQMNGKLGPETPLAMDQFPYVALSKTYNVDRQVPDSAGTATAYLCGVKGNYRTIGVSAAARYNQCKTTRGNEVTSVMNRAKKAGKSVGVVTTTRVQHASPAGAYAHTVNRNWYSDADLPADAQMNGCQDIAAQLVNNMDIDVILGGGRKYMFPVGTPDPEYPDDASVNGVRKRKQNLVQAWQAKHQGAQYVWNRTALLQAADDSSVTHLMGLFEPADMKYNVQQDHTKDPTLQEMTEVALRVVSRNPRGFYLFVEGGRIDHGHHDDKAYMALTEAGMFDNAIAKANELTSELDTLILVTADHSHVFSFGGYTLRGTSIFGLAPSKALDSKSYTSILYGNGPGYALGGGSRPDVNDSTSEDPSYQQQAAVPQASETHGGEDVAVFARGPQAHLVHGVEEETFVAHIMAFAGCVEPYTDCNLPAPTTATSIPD

alkaline phosphatase = alkaline phosphatase (Bos taurus, UniProt P19111); experiment: Kinetic analysis; format: biochemical, calf; conditions: for K m / V max: substrate p-NPP
alkaline phosphatase, sequence (P19111 20-506 limits assumed): as above
In short: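 Run under the same pre-incubation and conditions as the CIALP p-NPP assay. p-NPP was used at 10, 5, 2.5, 1.25, 0.625 and 0.3125 mM with inhibitor at 0, 0.106, 0.211 and 0.422 μM. Initial velocities came from the linear absorbance phase, read at 1-min intervals up to 10 min. Inhibition type was taken from Lineweaver–Burk plots (1/V vs 1/[S]). Ki came from a secondary plot of slope vs inhibitor concentration, with linear least-squares fits.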

SMILES	hemolysis at 30 min, 1 mg/mL [1]	IC50 [2]	also measured
O=C(CCSc1nnc(-c2ccccc2)o1)Nc1nccs1 [8a, 3-[(5-Phenyl-1,3,4-oxadiazol-2-yl)sulfanyl]-N-(1,3-thiazol-2-yl)propanamide]	7.79 ± 0.02%	3.98 ± 0.356 µM	
O=C(CCSc1nnc(-c2ccc(O)cc2)o1)Nc1nccs1 [8b, 3-{[5-(4-Hydroxyphenyl)-1,3,4-oxadiazol-2-yl]sulfanyl}-N-(1,3-thiazol-2-yl)propanamide]	5.68 ± 0.04%	5.99 ± 0.417 µM	
Nc1ccc(-c2nnc(SCCC(=O)Nc3nccs3)o2)cc1 [8c, 3-{[5-(4-Aminophenyl)-1,3,4-oxadiazol-2-yl]sulfanyl}-N-(1,3-thiazol-2-yl)propanamide]	7.58 ± 0.01%	8.73 ± 0.664 µM	
Cc1ccc(-c2nnc(SCCC(=O)Nc3nccs3)o2)cc1 [8d, 3-{[5-(4-Methylphenyl)-1,3,4-oxadiazol-2-yl]sulfanyl}-N-(1,3-thiazol-2-yl)propanamide]	8.32 ± 0.03%	1.88 ± 0.071 µM	
Cc1cnc(NC(=O)CCSc2nnc(-c3ccccc3)o2)s1 [8e, N-(5-Methyl-1,3-thiazol-2-yl)-3-[(5-phenyl-1,3,4-oxadiazol-2-yl)sulfanyl]propanamide]	6.84 ± 0.03%	6.32 ± 0.551 µM	
Cc1cnc(NC(=O)CCSc2nnc(-c3ccc(O)cc3)o2)s1 [8f, 3-{[5-(4-Hydroxyphenyl)-1,3,4-oxadiazol-2-yl]sulfanyl}-N-(5-methyl-1,3-thiazol-2-yl)propanamide]	7.47 ± 0.05%	2.16 ± 0.118 µM	
Cc1cnc(NC(=O)CCSc2nnc(-c3ccc(N)cc3)o2)s1 [8g, 3-{[5-(4-Aminophenyl)-1,3,4-oxadiazol-2-yl]sulfanyl}-N-(5-methyl-1,3-thiazol-2-yl)propanamide]	8.82 ± 0.02%	0.211 ± 0.019 µM	Ki (alkaline phosphatase): 0.42 µM; K m (alkaline phosphatase; 8g 0.106 μM): 360 µM; V max (alkaline phosphatase; 8g 0.106 μM): 0.003004 ΔA min^−1; K m (alkaline phosphatase; 8g 0.211 μM): 360 µM; V max (alkaline phosphatase; 8g 0.211 μM): 0.002406 ΔA min^−1; K m (alkaline phosphatase; 8g 0.422 μM): 360 µM; V max (alkaline phosphatase; 8g 0.422 μM): 0.001826 ΔA min^−1; Inhibition type (alkaline phosphatase; Lineweaver–Burk plots): non-competitively; also recorded: Non-competitive
Cc1cnc(NC(=O)CCSc2nnc(-c3cccc([N+](=O)[O-])c3)o2)s1 [8h, N-(5-Methyl-1,3-thiazol-2-yl)-3-{[5-(3-nitrophenyl)-1,3,4-oxadiazol-2-yl]sulfanyl}propanamide]	8.63 ± 0.02%	3.75 ± 0.981 µM	
CC(C)(C)CC(C)(C)c1ccc(OCCO)cc1 [Triton X, reference compound]	89 ± 0.01%		
